Source: ChEMBL document CHEMBL1177705, “Synthesis and biological characterization of the histone deacetylase inhibitor largazole and C7- modified analogues” (J Med Chem, 2010)
Active and inactive are the calls of the source. The calls are words filed in the database; no cut-off is given here.

Tests used:
[1] = test system: NB-4; test: Cell cycle arrest in human NB4 cells assessed as increase in accumulation at pre-G1 phase at 5 uM after 24 hrs by FACS analysis; format: functional, cell-based
Procedure, shortened: (§1)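 NB4 acute promyelocytic leukemia cells grown in RPMI 1640 with heat-inactivated FBS, glutamine, antibiotics, 37 °C, 5% CO2. Compounds given from DMSO. They were kept 30 min in the dark, then DNA content was read by flow cytometry with the pre-G1 fraction scored. Run in triplicate.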

[2] = test system: NB-4; test: Induction of p21WAF1/CIP1 expression in human NB4 cells at 5 uM after 24 hrs by Western blot analysis; format: functional, cell-based
Procedure, shortened: (§2)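 NB4 cells treated with compounds from DMSO, harvested and PBS-washed. Lysis was 15 min at 4 °C in 50 mM Tris-HCl pH 7.4, 150 mM NaCl, 1% NP40, 10 mM NaF, 1 mM PMSF and protease inhibitors, then spun 30 min at 4 °C. Protein was measured by Bradford and lysates immunoblotted, with ERK1 as loading control.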

[3] = test system: NB-4; test: Cell cycle arrest in human NB4 cells assessed as increase in accumulation at pre-G1 phase at 1 uM after 24 hrs by FACS analysis; format: functional, cell-based; procedure, shortened: as §1
[4] = biological target: T1, Histone deacetylase 1 (Homo sapiens, UniProt Q13547); test: Inhibition of human recombinant HDAC1 after 15 mins by fluorimetric assay
T1 sequence (Q13547 whole entry): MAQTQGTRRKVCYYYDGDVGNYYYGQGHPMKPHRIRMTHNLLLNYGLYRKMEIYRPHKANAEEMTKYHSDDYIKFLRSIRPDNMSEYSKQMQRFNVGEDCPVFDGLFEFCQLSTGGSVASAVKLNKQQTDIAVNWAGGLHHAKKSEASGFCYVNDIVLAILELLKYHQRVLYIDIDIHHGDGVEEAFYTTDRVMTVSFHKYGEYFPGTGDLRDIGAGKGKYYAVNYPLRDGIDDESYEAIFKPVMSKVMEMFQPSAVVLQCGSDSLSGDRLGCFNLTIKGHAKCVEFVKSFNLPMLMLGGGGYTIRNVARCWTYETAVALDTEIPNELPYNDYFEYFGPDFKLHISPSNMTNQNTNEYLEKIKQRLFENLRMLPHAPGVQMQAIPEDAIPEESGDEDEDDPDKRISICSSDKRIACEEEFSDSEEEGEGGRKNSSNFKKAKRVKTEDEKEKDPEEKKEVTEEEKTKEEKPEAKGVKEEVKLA

[5] = biological target: Histone deacetylase 4 (Homo sapiens, UniProt P56524); test: Inhibition of human recombinant HDAC4 after 15 mins by fluorimetric assay
Chain of Histone deacetylase 4 (P56524 whole entry): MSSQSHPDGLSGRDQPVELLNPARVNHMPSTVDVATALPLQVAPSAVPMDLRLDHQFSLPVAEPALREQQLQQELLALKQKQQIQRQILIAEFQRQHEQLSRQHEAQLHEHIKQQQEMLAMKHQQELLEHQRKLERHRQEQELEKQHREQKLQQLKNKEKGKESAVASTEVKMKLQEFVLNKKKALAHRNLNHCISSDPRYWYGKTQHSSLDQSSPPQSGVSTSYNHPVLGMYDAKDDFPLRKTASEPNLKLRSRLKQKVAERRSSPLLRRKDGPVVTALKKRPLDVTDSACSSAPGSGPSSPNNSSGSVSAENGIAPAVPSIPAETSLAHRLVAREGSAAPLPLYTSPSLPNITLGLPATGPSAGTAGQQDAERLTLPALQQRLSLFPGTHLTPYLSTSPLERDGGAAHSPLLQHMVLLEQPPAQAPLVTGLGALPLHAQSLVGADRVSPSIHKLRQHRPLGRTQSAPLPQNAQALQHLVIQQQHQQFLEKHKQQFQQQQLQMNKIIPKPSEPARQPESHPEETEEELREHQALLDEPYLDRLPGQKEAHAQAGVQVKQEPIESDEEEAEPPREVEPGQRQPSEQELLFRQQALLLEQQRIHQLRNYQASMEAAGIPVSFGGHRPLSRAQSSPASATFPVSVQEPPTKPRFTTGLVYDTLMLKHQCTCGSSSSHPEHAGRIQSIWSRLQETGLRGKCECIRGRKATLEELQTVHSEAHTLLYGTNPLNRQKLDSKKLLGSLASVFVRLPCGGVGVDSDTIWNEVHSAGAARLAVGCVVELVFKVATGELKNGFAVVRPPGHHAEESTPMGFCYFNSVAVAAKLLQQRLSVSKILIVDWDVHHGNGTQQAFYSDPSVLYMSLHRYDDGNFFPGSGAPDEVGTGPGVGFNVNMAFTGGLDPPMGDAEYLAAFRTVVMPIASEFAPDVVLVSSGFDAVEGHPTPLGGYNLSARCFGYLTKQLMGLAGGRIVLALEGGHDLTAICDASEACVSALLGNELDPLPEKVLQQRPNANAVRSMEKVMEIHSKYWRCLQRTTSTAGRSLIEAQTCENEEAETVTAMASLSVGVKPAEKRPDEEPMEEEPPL

[6] = test system: NB-4; test: Effect on differentiation of human NB4 cells assessed as induction of CD11c expression at 5 uM after 24 hrs by propidium iodide staining-base FACS analysis; format: functional
Procedure, shortened: (§3)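 NB4 cells in RPMI 1640/FBS at 37 °C, 5% CO2, treated with compounds from DMSO. 2.5 × 10^5 cells were pelleted and PBS-washed, then stained 30 min at 4 °C in the dark with PE-anti-CD11c, with PE-IgG as isotype background control. Cells were resuspended in PBS with 0.25 μg/mL PI and analysed by flow cytometry, excluding PI-positive cells. Run in triplicate.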

[7] = test system: NB-4; test: Effect on differentiation of human NB4 cells assessed as induction of CD11c expression at 5 uM after 48 hrs by propidium iodide staining-base FACS analysis; format: functional; procedure, shortened: as §3
[8] = biological target: Tubulin (Homo sapiens) (UniProt P68371+Q9H4B7+P0DPH7+P68366+Q13509+Q71U36+P04350+Q3ZCM7+P07437+P68363+Q9BQE3+Q6PEY2+Q13885+Q9BVA1+Q9BUF5); test: Inhibition of HDAC in human NB4 cells assessed as increase in acetylate tubulin level at 5 uM after 24 hrs by Western blot analysis; format: cell-based; details: NB-4; procedure, shortened: as §2
[9] = biological target: Histone deacetylase (Homo sapiens) (UniProt Q13547+O15379+Q9UBN7+Q92769+Q9UQL6+Q8WUI4+Q9BY41+Q96DB2+P56524+Q9UKV0+Q969S8); details: NB-4, at 5 µM
[10] = biological target: T1, Histone deacetylase 1; test: Ratio of compound IC50 to largazole IC50 for human recombinant HDAC1
Procedure, shortened: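 Enzyme was preincubated with compound 15 min at 37 °C, then 50 μM specific fluorogenic substrate was added. Reaction ran 1 h at 37 °C with gentle shaking, read by fluorescence; IC50 derived.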

[11] = test system: NB-4; test: Cell cycle arrest in human NB4 cells assessed as mild increase in accumulation at pre-G1 phase at 5 uM after 48 hrs by FACS analysis; format: functional, cell-based; procedure, shortened: as §1
[12] = biological target: T1, Histone deacetylase 1; test: Ratio of largazole IC50 to compound IC50 for human recombinant HDAC1

SMILES | Activity [1] | Activity [2] | Activity [3] | IC50 [4] | IC50 [5] | Activity [6] | Activity [7] | increase in acetylated tubulin (active/not active) [8] | inhibition [9] | Ratio IC50 [10] | Activity [11] | Ratio IC50 [12]
Nc1ccccc1NC(=O)c1ccc(CNC(=O)OCc2cccnc2)cc1 | Active | Active | – | – | – | – | – | – | – | – | – | –
CC1=C(/C=C/C(C)=C/C=C/C(C)=C/C(=O)O)C(C)(C)CCC1 | – | – | Active | – | – | – | – | – | – | – | – | –
CCCCCCCC(=O)SCC/C=C/[C@@H]1CC(=O)NCc2nc(cs2)C2=N[C@@H](CS2)C(=O)N[C@@H](C(C)C)C(=O)O1 | Active | Active | Active | 13.7 nM | 7.5 µM | 5% | 5% | Active | Active | – | – | –
CCCCCCCC(=O)SCC/C=C/[C@@H]1CC(=O)NCc2nc(cs2)C2=N[C@@](Cc3ccccc3)(CS2)C(=O)N[C@@H](C(C)C)C(=O)O1 | Active | Active | Active | 4.5 nM | 3 µM | 5% | 5% | Active | Active | – | – | –
CCCCCCCC(=O)SCC/C=C/[C@@H]1CC(=O)NCc2nc(cs2)C2=N[C@@](CC)(CS2)C(=O)N[C@@H](C(C)C)C(=O)O1 | Active | Active | Active | 161 nM | 4.9 µM | 5% | 5% | Active | Active | 10 | – | –
CCCCCCCC(=O)SCC/C=C/[C@@H]1CC(=O)NCc2nc(cs2)-c2nc(cs2)C(=O)N[C@@H](C(C)C)C(=O)O1 | inactive | – | – | 4.7 nM | 3 µM | 5% | 5% | inactive | Active | – | Active | 2
O=C(CCCCCCC(=O)Nc1ccccc1)NO | Active | Active | – | – | – | – | – | Active | – | – | – | –
CCCCCCCC(=O)SCC/C=C/[C@@H]1CC(=O)NCc2nc(cs2)C2=N[C@@](C)(CS2)C(=O)N[C@@H](C(C)C)C(=O)O1 [LARGAZOLE] | Active | Active | Active | 11.4 nM | 3 µM | 5% | 5% | Active | Active | – | – | –
